# Measurements published in ChEMBL document CHEMBL4425122, “Discovery of 1-(1H-Pyrazolo[4,3-c]pyridin-6-yl)urea Inhibitors of Extracellular Signal-Regulated Kinase (ERK) for the Treatment of Cancers” (J Med Chem, 2016).
# Legend:
# [1] = molecular target: Voltage-gated inwardly rectifying potassium channel KCNH2 (Homo sapiens, UniProt Q12809); test: Inhibition of human ERG
# Cytochrome P450 3A4 = Cytochrome P450 3A4 (Homo sapiens, UniProt P08684); test: Inhibition of CYP3A4 (unknown origin); type: ADME
# [2] = Inhibition of ERK in human A375SM cells harboring BRAF V600E mutant assessed as inhibition of RSK phosphorylation measured after 4 hrs by mesoscale electrochemiluminescent sandwich assay; type: cell-based; settings: A375-SM
# Summary of the method: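 A375SM (BRAF V600E melanoma) cells, 10,000 per well, treated 4 h; lysed 20 min at 4 °C in Tris/NaCl/EGTA/EDTA/Triton/NaF buffer with protease and phosphatase inhibitors. Lysate captured with biotin anti-RSK1 on streptavidin MSD plate, detected with SULFO-TAG anti-pRSK (pThr359/Ser363) overnight at 4 °C; electrochemiluminescence read. IC50 from 11-point titration.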
# [3] = molecular target: Mitogen-activated protein kinase 1 (Homo sapiens, UniProt P28482); test: Inhibition of human ERK2 preincubated for 15 mins followed by addition of IMAP peptide substrate and ATP measured after 60 mins by IMAP-FP assay
# Summary of the method: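 Final: 0.5 nM hERK2, 900 nM unlabeled + 80 nM labeled peptide, 30 µM ATP; 60 min, quenched with IMAP beads in binding buffer with 24 mM NaCl, read by fluorescence polarization after 60 min.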
# Homo sapiens [4] = species: Homo sapiens; test: Selectivity ratio, ratio of IC50 for human ERK2 to IC50 for RAF1 (unknown origin)
# Homo sapiens [5] = species: Homo sapiens; test: Selectivity ratio, ratio of IC50 for human ERK2 to IC50 for BRAF (unknown origin)
# [6] = molecular target: Mitogen-activated protein kinase 1 (Mus musculus, UniProt P63085); test: Inhibition of mouse ERK2 preincubated for 15 mins followed by addition of IMAP peptide substrate and ATP measured after 60 mins by IMAP-FP assay
# Homo sapiens [7] = species: Homo sapiens; test: Selectivity ratio, ratio of IC50 for human ERK2 to IC50 for COT (unknown origin)
# Homo sapiens [8] = species: Homo sapiens; test: Selectivity ratio, ratio of IC50 for human ERK2 to IC50 for MEK1 (unknown origin)
# Chain of Mitogen-activated protein kinase 1 (Homo sapiens, UniProt P28482) (P28482 whole entry): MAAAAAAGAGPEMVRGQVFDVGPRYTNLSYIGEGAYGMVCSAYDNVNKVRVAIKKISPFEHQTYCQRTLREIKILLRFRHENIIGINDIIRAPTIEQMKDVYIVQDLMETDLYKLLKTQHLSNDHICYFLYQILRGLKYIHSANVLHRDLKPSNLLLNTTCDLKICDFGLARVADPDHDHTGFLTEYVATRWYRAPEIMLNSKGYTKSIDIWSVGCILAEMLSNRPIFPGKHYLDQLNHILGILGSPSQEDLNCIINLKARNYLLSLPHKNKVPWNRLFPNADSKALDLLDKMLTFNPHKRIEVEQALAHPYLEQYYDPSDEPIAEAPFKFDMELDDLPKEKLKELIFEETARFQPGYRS
# Chain of Mitogen-activated protein kinase 1 (Mus musculus, UniProt P63085) (P63085 whole entry): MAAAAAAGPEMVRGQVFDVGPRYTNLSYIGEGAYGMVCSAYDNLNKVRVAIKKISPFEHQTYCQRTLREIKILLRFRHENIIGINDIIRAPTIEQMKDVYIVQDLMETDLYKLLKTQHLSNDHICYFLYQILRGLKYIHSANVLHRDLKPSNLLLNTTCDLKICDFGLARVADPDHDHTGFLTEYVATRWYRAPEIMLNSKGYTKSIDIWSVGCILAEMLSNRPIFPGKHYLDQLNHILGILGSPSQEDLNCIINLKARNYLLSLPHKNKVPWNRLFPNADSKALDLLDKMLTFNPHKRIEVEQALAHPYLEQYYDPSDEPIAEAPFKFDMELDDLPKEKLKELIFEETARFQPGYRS
# Chain of Voltage-gated inwardly rectifying potassium channel KCNH2 (Q12809 whole entry): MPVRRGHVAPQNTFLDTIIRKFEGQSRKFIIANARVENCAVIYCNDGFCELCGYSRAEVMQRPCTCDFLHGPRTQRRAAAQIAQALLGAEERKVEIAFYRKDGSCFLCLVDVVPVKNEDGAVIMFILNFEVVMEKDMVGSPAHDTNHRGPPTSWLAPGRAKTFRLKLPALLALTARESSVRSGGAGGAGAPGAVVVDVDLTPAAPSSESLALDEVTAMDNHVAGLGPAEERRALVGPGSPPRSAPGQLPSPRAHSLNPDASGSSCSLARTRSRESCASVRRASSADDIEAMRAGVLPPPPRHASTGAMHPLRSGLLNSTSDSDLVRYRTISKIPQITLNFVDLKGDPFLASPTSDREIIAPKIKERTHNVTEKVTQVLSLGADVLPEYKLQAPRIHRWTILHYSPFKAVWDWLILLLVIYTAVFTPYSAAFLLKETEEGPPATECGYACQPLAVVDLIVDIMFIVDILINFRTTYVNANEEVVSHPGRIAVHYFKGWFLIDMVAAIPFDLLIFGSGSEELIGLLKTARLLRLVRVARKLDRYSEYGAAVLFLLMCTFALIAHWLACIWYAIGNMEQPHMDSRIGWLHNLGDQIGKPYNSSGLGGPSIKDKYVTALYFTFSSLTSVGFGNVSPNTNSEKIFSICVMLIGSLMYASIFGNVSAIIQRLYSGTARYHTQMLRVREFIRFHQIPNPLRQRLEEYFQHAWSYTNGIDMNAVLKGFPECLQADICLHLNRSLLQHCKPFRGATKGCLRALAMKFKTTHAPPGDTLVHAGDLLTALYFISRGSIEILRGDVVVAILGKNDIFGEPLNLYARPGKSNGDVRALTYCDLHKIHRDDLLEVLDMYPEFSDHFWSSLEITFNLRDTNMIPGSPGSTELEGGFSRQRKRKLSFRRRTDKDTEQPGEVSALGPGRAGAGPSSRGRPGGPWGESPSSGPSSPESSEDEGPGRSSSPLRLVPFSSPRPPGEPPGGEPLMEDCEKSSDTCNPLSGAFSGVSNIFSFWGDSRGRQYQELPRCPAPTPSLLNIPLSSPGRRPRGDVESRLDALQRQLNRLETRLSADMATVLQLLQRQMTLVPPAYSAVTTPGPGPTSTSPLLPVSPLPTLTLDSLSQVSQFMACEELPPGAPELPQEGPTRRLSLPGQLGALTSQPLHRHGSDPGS
# Chain of Cytochrome P450 3A4 (P08684 whole entry): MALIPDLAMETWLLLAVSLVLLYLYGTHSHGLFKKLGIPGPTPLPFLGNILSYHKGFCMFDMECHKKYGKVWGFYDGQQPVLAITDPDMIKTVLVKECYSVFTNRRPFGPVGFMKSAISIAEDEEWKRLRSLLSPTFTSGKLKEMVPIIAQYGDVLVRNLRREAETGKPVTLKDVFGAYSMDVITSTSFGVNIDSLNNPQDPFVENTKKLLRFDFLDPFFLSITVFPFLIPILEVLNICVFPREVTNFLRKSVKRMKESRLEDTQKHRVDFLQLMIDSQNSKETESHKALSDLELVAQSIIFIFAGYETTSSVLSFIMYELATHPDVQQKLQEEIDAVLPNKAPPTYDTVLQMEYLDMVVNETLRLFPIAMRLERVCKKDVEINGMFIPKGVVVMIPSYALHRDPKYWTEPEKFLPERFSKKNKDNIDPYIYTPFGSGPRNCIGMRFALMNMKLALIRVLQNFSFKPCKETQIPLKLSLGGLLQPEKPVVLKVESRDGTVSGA
Compound,IC50 [1],IC50 (Cytochrome P450 3A4),IC50 [2],IC50 [3],Ratio IC50 (Homo sapiens [4]),Ratio IC50 (Homo sapiens [5]),IC50 [6],Ratio IC50 (Homo sapiens [7]),Ratio IC50 (Homo sapiens [8])
C[C@@H](NC(=O)Nc1cc2[nH]nc(-c3ccnc(F)c3)c2cn1)c1ccccc1,> 20 µM,29 µM,97 nM,0.3 nM,,,,,
Cc1cc(-c2n[nH]c3cc(NC(=O)NCc4ccccc4)ncc23)ccn1,,,220 nM,0.9 nM,< 100,< 100,0.2 nM,< 100,< 100
C[C@@H](NC(=O)Nc1cc2[nH]nc(-c3ccc(F)cc3)c2cn1)c1ccccc1,,,360 nM,0.8 nM,,,,,
